Experimental data as given in ChEMBL document CHEMBL1137880, “Synthesis and GABA receptor potency of 3-thiomethyl-4-(hetero)aryl-5-amino-1-phenylpyrazoles” (Bioorg Med Chem Lett, 2004).

Key:
[1] = target: GABA-A receptor; anion channel (Mus musculus) (UniProt Q8BHJ7+P26048+Q8QZW7+P50571+Q9R0Y8+P22723+A2AMW3+P62812+Q9JLF1+P26049+P22933+Q9D6F4+P63080+P27681+P16305); assay: Ratio of binding affinity for mouse brain Gamma-aminobutyric acid receptor and housefly Gamma-aminobutyric acid receptor
[2] = tested on: GABA-A receptor; anion channel; assay: In vitro insecticidal activity as inhibition of [3H]EBOB binding to Gamma-aminobutyric acid GABA-A receptor of housefly neuronal membranes; IA denotes inactive; parameters: species or system Musca domestica
[3] = In vivo percent mortality of housefly at 100 mM was determined using contact assay; format: ADME, organism-based; settings: Musca domestica, topical
[4] = In vivo percent mortality of cyclodiene resistant allele-homozygous CO fleas at 100 mM was determined using contact assay; format: ADME, organism-based; settings: Pulicinae
Outline: (§1)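 Cat fleas were exposed by contact at 100 mM. The strains were chosen as genetic variants for the cyclodiene resistance allele, to compare insecticidal activity across them. The read-out was percent mortality.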

[5] = In vivo percent mortality of cyclodiene resistant mixed homozygous and heterozygous NC fleas at 100 mM was determined using contact assay; format: ADME, organism-based; settings: Pulicinae; outline: as §1
[6] = tested on: GABA-A receptor; anion channel; assay: In vitro insecticidal activity as inhibition of [3H]EBOB binding to Gamma-aminobutyric acid GABA-A receptor of housefly neuronal membranes; NI denotes negative inhibition; parameters: species or system Musca domestica

Selectivity [1] | Compound | IC50 [2] | further results
230 | CSc1ccc(-c2c(SC)nn(-c3c(Cl)cc(C(F)(F)F)cc3Cl)c2N)cc1 | – | –
43 | CSc1nn(-c2c(Cl)cc(C(F)(F)F)cc2Cl)c(N)c1I | – | –
– | CSc1nn(-c2c(Cl)cc(C(F)(F)F)cc2Cl)c(N)c1-c1ccccc1F | Not Active | –
25 | CSc1nn(-c2c(Cl)cc(C(F)(F)F)cc2Cl)c(N)c1-c1ccc(C(C)=O)s1 | – | –
434 | CSc1nn(-c2c(Cl)cc(C(F)(F)F)cc2Cl)c(N)c1-c1ccc(Cl)s1 | – | –
20 | CSc1nn(-c2c(Cl)cc(C(F)(F)F)cc2Cl)c(N)c1-c1ccc(F)cc1 | – | –
– | CSc1ccccc1-c1c(SC)nn(-c2c(Cl)cc(C(F)(F)F)cc2Cl)c1N | Not Active | –
– | CSc1nn(-c2c(Cl)cc(C(F)(F)F)cc2Cl)c(N)c1-c1ccc(Cl)cc1 | Not Active | –
2000 | COc1ccc(-c2c(SC)nn(-c3c(Cl)cc(C(F)(F)F)cc3Cl)c2N)cc1OC | – | –
– | CSc1nn(-c2c(Cl)cc(C(F)(F)F)cc2Cl)c(N)c1-c1ccc(C(C)C)cc1 | Not Active | –
– | CSc1nn(-c2c(Cl)cc(C(F)(F)F)cc2Cl)c(N)c1-c1cccc(C(C)C)c1 | Not Active | –
– | CSc1nn(-c2c(Cl)cc(C(F)(F)F)cc2Cl)c(N)c1-c1ccc(Br)cc1 | Not Active | –
400 | CCOC(=O)c1c(SC)nn(-c2c(Cl)cc(C(F)(F)F)cc2Cl)c1N | – | –
12 | CSc1nn(-c2c(Cl)cc(C(F)(F)F)cc2Cl)c(N)c1-c1cc(C(F)(F)F)cc(C(F)(F)F)c1 | – | –
– | CSc1nn(-c2c(Cl)cc(C(F)(F)F)cc2Cl)c(N)c1-c1ccc(C)s1 | Not Active | –
4 | CSc1nn(-c2c(Cl)cc(C(F)(F)F)cc2Cl)c(N)c1-c1ccccc1 | – | –
4 | CSc1nn(-c2c(Cl)cc(C(F)(F)F)cc2Cl)c(N)c1-c1ccc(F)c(Cl)c1 | – | –
49 | COc1ccc(-c2c(SC)nn(-c3c(Cl)cc(C(F)(F)F)cc3Cl)c2N)c(OC)c1 | – | –

Selectivity [1] | Compound | IC50 [2] | further results
666 | CSc1nn(-c2c(Cl)cc(C(F)(F)F)cc2Cl)c(N)c1-c1ccc(C#N)cc1 | – | –
44 | CSc1nn(-c2c(Cl)cc(C(F)(F)F)cc2Cl)c(N)c1-c1cccs1 | – | –
– | CSc1nn(-c2c(Cl)cc(C(F)(F)F)cc2Cl)c(N)c1-c1ccsc1 | Not Active | –
346 | COc1cccc(-c2c(SC)nn(-c3c(Cl)cc(C(F)(F)F)cc3Cl)c2N)c1 | – | –
– | CSc1nn(-c2c(Cl)cc(C(F)(F)F)cc2Cl)c(N)c1-c1cncnc1 | – | IC50 [6]: Not Active
180 | COc1ccc(-c2c(SC)nn(-c3c(Cl)cc(C(F)(F)F)cc3Cl)c2N)cc1 | – | –
2500 | CSc1nn(-c2c(Cl)cc(C(F)(F)F)cc2Cl)c(N)c1Br | – | –
– | CSc1nn(-c2c(Cl)cc(C(F)(F)F)cc2Cl)c(N)c1-c1cccnc1 | Not Active | –
66 | CSc1nn(-c2c(Cl)cc(C(F)(F)F)cc2Cl)c(N)c1-c1ccc(C)cc1 | – | –
500 | CSc1nn(-c2c(Cl)cc(C(F)(F)F)cc2Cl)c(N)c1C#N | – | –
– | CSc1nn(-c2c(Cl)cc(C(F)(F)F)cc2Cl)c(N)c1-c1cccc(C(C)(C)C)c1 | Not Active | –
5 | CSc1nn(-c2c(Cl)cc(C(F)(F)F)cc2Cl)c(N)c1-c1cccc(C(F)(F)F)c1 | – | –
– | CSc1nn(-c2c(Cl)cc(C(F)(F)F)cc2Cl)c(N)c1-c1ccncc1 | Not Active | –
– | CSc1nn(-c2c(Cl)cc(C(F)(F)F)cc2Cl)c(N)c1-c1ccccn1 | Not Active | –
– | COc1cc(-c2c(SC)nn(-c3c(Cl)cc(C(F)(F)F)cc3Cl)c2N)cc(OC)c1OC | Not Active | –
45 | CSc1nn(-c2c(Cl)cc(C(F)(F)F)cc2Cl)c(N)c1C(=O)O | – | –
– | CSc1nn(-c2c(Cl)cc(C(F)(F)F)cc2Cl)c(N)c1-c1cc(C)cs1 | Not Active | –
31 | CSc1nn(-c2c(Cl)cc(C(F)(F)F)cc2Cl)c(N)c1-c1cccc(Cl)c1 | – | –

Compound | Selectivity [1] | IC50 [2] | further results
CSc1cc(N)n(-c2c(Cl)cc(C(F)(F)F)cc2Cl)n1 | 250 | – | mortality at 100000 µM [3]: 42.4%; mortality at 100000 µM [4]: 4.4%; mortality at 100000 µM [5]: 0%
C#Cc1c(SC)nn(-c2c(Cl)cc(C(F)(F)F)cc2Cl)c1N | > 10000 | – | mortality at 100000 µM [3]: 80.1%; mortality at 100000 µM [4]: 2.2%; mortality at 100000 µM [5]: 0%
CSc1nn(-c2c(Cl)cc(C(F)(F)F)cc2Cl)c(N)c1Cl | 210 | – | mortality at 100000 µM [3]: 92.8%; mortality at 100000 µM [4]: 32.3%; mortality at 100000 µM [5]: 3.3%
CSc1nn(-c2c(Cl)cc(C(F)(F)F)cc2Cl)c(N)c1-c1ccccc1C | 400 | – | mortality at 100000 µM [3]: 9.6%; mortality at 100000 µM [4]: 60.8%; mortality at 100000 µM [5]: 0%
CSc1nn(-c2c(Cl)cc(C(F)(F)F)cc2Cl)c(N)c1-c1ccccc1C(F)(F)F | 6000 | – | mortality at 100000 µM [3]: 3.9%; mortality at 100000 µM [4]: 58.7%; mortality at 100000 µM [5]: 0%
CSc1nn(-c2c(Cl)cc(C(F)(F)F)cc2Cl)c(N)c1-c1cnccn1 | 45 | – | mortality at 100000 µM [3]: 0%; mortality at 100000 µM [4]: 77.4%; mortality at 100000 µM [5]: 89.9%
CSc1nn(-c2c(Cl)cc(C(F)(F)F)cc2Cl)c(N)c1-c1ccc2c(c1)OCO2 | 64 | – | mortality at 100000 µM [3]: 27.6%; mortality at 100000 µM [4]: 1.4%; mortality at 100000 µM [5]: 0%
CSc1nn(-c2c(Cl)cc(C(F)(F)F)cc2Cl)c(N)c1-c1nc(C)no1 | 9 | – | mortality at 100000 µM [3]: 95.4%; mortality at 100000 µM [4]: 0%; mortality at 100000 µM [5]: 0%
